In brackets after ≈: the same amount, converted by molar mass.
Tests used:
[1] = system: E6SM; assay: 50% Minimum inhibitory concentration which is required to reduce cytopathogenicity induced by (Mc Intyre) strain of HSV-1 virus on human E6SM cells.; assay type: functional
Summary of the method: (§1)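 Confluent cell monolayers infected with 100 CCID50 virus and left 1 h for adsorption. Residual virus then removed and compound added at serial dilutions (400, 200, 100 ... µg/mL). Value is the concentration giving 50% reduction of CPE.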

[2] = system: E6SM; assay: 50% Minimum inhibitory concentration which is required to reduce cytopathogenicity induced by (KOS) strain of HSV-1 virus on human E6SM cells.; assay type: functional; summary of the method: as §1
[3] = system: E6SM; assay: 50% Minimum inhibitory concentration which is required to reduce cytopathogenicity induced by (G) strain of HSV-2 virus on human E6SM cells.; assay type: functional; summary of the method: as §1
[4] = system: CCRF-CEM; assay: 50% effective concentration of compound which is required to protect human CEM cells against HIV-1 induced giant cell formation.; assay type: functional, cell-based
Summary of the method: (§2)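 CEM cells at 250000–300000 cells/mL infected with HIV-1 (IIIB) or HIV-2 (ROD) at 100 CCID50/mL. Infected cells mixed with serial compound dilutions and incubated 4 days at 37 °C. Syncytium (giant cell) formation then scored. Values averaged over two independent experiments.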

[5] = system: MOLT-4; assay: EC50 is the cytotoxic concentration of compound required to reduce Molt4/C8 (human T-lymphocyte) cell viability by 50%.; assay type: functional, cell-based
Summary of the method: (§3)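 Human CEM or Molt-4 cells seeded at 7.5 × 10^5 cells/mL with varying compound concentrations. Incubated 3 days at 37 °C in humidified CO2. Viable cells counted with a Coulter counter. Value is the concentration reducing viable cell number by 50%.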

[6] = system: E6SM; assay: 50% Minimum inhibitory concentration which is required to reduce cytopathogenicity induced by TK-(B2006) strain of HSV-1 virus on human E6SM cells.; assay type: functional; summary of the method: as §1
[7] = system: E6SM; assay: 50% Minimum inhibitory concentration which is required to reduce cytopathogenicity induced by Vaccinia virus (VV) on human E6SM cells.; assay type: functional; summary of the method: as §1
[8] = system: FM3A; assay: EC50 is the cytotoxic concentration of compound required to reduce FM3A (murine mammary carcinoma cells) cell viability by 50%.; assay type: functional, cell-based; conditions: Mus musculus
Summary of the method: (§4)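 Murine L1210 or FM3A-derived cells seeded at 5 × 10^5 cells/mL with varying compound concentrations. Incubated 2 days at 37 °C in humidified CO2. Viable cells counted with a Coulter counter. Value is the concentration reducing viable cell number by 50%.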

[9] = system: HEL; assay: 50% Minimum inhibitory concentration which is required to reduce cytopathogenicity induced by (KOS) strain of HSV-1 virus on human embryonic HEL cells.; assay type: functional; summary of the method: as §1
[10] = system: CEM-TK(-); assay: Cytotoxic concentration which is required to reduce CEM/TK- cell viability by 50%.; assay type: functional; conditions: Homo sapiens
[11] = system: HEL; assay: 50% Minimum inhibitory concentration which is required to reduce cytopathogenicity induced by (G) strain of HSV-2 virus on human embryonic HEL cells.; assay type: functional; summary of the method: as §1
[12] = system: HEL; assay: 50% Minimum inhibitory concentration which is required to reduce cytopathogenicity induced by (Lyons) strain of HSV-2 virus on human embryonic HEL cells.; assay type: functional; summary of the method: as §1
[13] = system: CCRF-CEM; assay: 50% effective concentration of compound which is required to protect human CEM cells against HIV-2 induced giant cell formation.; assay type: functional, cell-based; summary of the method: as §2
[14] = system: HEL; assay: 50% Minimum inhibitory concentration which is required to reduce cytopathogenicity induced by (OKA) strain of Varicella Zoster virus on human embryonic HEL cells.; assay type: functional
[15] = system: CCRF-CEM; assay: Cytotoxic concentration which is required to reduce human CEM cell viability by 50%.; assay type: functional; summary of the method: as §3
[16] = system: HEL; assay: 50% Minimum inhibitory concentration which is required to reduce cytopathogenicity induced by TK-(B2006) strain of HSV-1 virus on human embryonic HEL cells.; assay type: functional; summary of the method: as §1
[17] = Selectivity index of HIV-1 and HIV-2 with respect to MT-4 cells; assay type: functional, MT4
Summary of the method: (§5)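 Selectivity index calculated as average CC50 divided by average EC50. Each average comes from two independent experiments, using HIV-1 (IIIB) and HIV-2 (ROD) in CEM or MT-4 cells.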

[18] = system: MT4; assay: Cytotoxic concentration which is required to reduce human MT-4 cell viability by 50%.; assay type: functional
[19] = system: CEM-TK(-); assay: 50% effective concentration of compound which is required to protect Thymidine kinase deficient human CEM (CEM/TK-) cells against HIV-2.; assay type: functional, cell-based
[20] = system: E6SM; assay: 50% Minimum inhibitory concentration which is required to reduce cytopathogenicity induced by (Lyons) strain of HSV-2 virus on human E6SM cells.; assay type: functional; summary of the method: as §1
[21] = system: MT4; assay: 50% effective concentration of compound which is required to protect human MT-4 cells against cytopathogenicity of HIV-1.; assay type: functional, cell-based
[22] = system: HEL; assay: 50% Minimum inhibitory concentration which is required to reduce cytopathogenicity induced by (Mc Intyre) strain of HSV-1 virus on human embryonic HEL cells.; assay type: functional; summary of the method: as §1
[23] = Minimum cytotoxic concentration which causes microscopically detectable alteration of normal cell morphology after 2 days of incubation.; assay type: functional; conditions: 48 h
Summary of the method: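 Uninfected E6SM cells exposed to compound for 2 days. Minimum concentration giving a microscopically detectable change in normal cell morphology recorded.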

[24] = system: MT4; assay: 50% effective concentration of compound which is required to protect human MT-4 cells against cytopathogenicity of HIV-2.; assay type: functional, cell-based
[25] = Selectivity index of HIV-1 and HIV-2 with respect to CEM cells; assay type: functional, CCRF-CEM; summary of the method: as §5
[26] = system: E6SM; assay: 50% Minimum inhibitory concentration which is required to reduce cytopathogenicity induced by (196) strain of HSV-2 virus on human E6SM cells.; assay type: functional; summary of the method: as §1
[27] = system: FM3A; assay: EC50 is the cytotoxic concentration of compound required to reduce FM3A/TK- HSV-1TK+ cell viability by 50%.; assay type: functional, cell-based; conditions: Mus musculus; summary of the method: as §4
[28] = system: L1210; assay: EC50 is the cytotoxic concentration of compound required to reduce L1210 (murine leukemia cells) cell viability by 50%.; assay type: functional, cell-based; conditions: Mus musculus; summary of the method: as §4
[29] = system: FM3A; assay: EC50 is the cytotoxic concentration of compound required to reduce FM3A/TK- (Thymidine kinase deficient murine mammary carcinoma cells) cell viability by 50%.; assay type: functional, cell-based; conditions: Mus musculus; summary of the method: as §4
[30] = system: E6SM; assay: 50% Minimum inhibitory concentration which is required to reduce cytopathogenicity induced by (F) strain of HSV-1 virus on human E6SM cells.; assay type: functional; summary of the method: as §1

Row | Compound | MIC [1] [µg/mL] | MIC [2] [µg/mL] | MIC [3] [µg/mL] | EC50 [4] [µg/mL] | MIC [6] [µg/mL] | MIC [9] [µg/mL] | CC50 [10] [µg/mL] | MIC [11] [µg/mL] | MIC [12] [µg/mL] | EC50 [13] [µg/mL] | CC50 [15] [µg/mL] | MIC [16] [µg/mL] | Selectivity index [17] | CC50 [18] [µg/mL] | EC50 [19] [µg/mL] | MIC [20] [µg/mL] | EC50 [21] [µg/mL] | MCC [23] [µg/mL] | MIC [26] [µg/mL] | MIC [30] [µg/mL] | also measured
1 | CC(=O)O/N=C1/C[C@H](n2cc(C)c(=O)[nH]c2=O)O[C@@H]1CO.CC(=O)O/N=C1\C[C@H](n2cc(C)c(=O)[nH]c2=O)O[C@@H]1CO (racemic) | 2 | 0.9 | 1 | 1 | > 200 | 3.8 | > 200 | 2.8 | 2 | 0.8 | 104 | > 5 | 182 | 7.1 | > 20 | 4 | 0.05 | 400 | 70 | 5 | EC50 [5]: 14 µg/mL; MIC [7]: 70 µg/mL; EC50 [8]: > 200 µg/mL; MIC [14]: 20 µg/mL; MIC [22]: 2.7 µg/mL; EC50 [24]: 0.05 µg/mL; Selectivity index [25]: 130; EC50 [27]: > 200 µg/mL; EC50 [28]: 19 µg/mL; EC50 [29]: > 200 µg/mL
2 | O=c1[nH]c(=O)n([C@H]2C[C@H](O)[C@@H](CO)O2)cc1/C=C/Br [BRIVUDINE] | 90 (≈ 270 µM) | 0.007 (≈ 0.021 µM) | 90 (≈ 270 µM) | – | 10 (≈ 30 µM) | 0.005 (≈ 0.015 µM) | – | 30 (≈ 90.1 µM) | 5 (≈ 15 µM) | – | – | 50 (≈ 150 µM) | – | – | – | > 400 | – | > 300 | > 400 | 0.02 (≈ 0.06 µM) | MIC [22]: 0.003 µg/mL (≈ 0.00901 µM)
3 | Nc1nc2c(ncn2COC(CO)CO)c(=O)[nH]1 [GANCICLOVIR] | 0.003 (≈ 0.0118 µM) | 0.001 (≈ 0.00392 µM) | 0.002 (≈ 0.00784 µM) | – | 5 (≈ 19.6 µM) | – | – | – | – | – | – | – | – | – | – | 0.002 (≈ 0.00784 µM) | – | > 100 | 0.006 (≈ 0.0235 µM) | 0.002 (≈ 0.00784 µM) | –
4 | NC(=O)c1ncn([C@@H]2O[C@H](CO)[C@@H](O)[C@H]2O)n1 [RIBAVIRIN] | 90 (≈ 369 µM) | 60 (≈ 246 µM) | 50 (≈ 205 µM) | – | 150 (≈ 614 µM) | – | – | – | – | – | – | – | – | – | – | 100 (≈ 409 µM) | – | > 400 | 150 (≈ 614 µM) | 80 (≈ 328 µM) | –
5 | Cc1cn([C@H]2C[C@H](N=[N+]=[N-])[C@@H](CO)O2)c(=O)[nH]c1=O [ZIDOVUDINE] | – | – | – | 0.0007 (≈ 0.00262 µM) | – | – | > 200 | – | – | 0.0009 (≈ 0.00337 µM) | > 100 | – | 3000 | 1.5 (≈ 5.61 µM) | > 25 | – | 0.0005 (≈ 0.00187 µM) | – | – | – | EC50 [24]: 0.0007 µg/mL (≈ 0.00262 µM); Selectivity index [25]: >100000
